Results reported in paper PMC8244166 (Neuron, 2020).
Values joined by “and” are separate entries in the source; they are usually repeats but may differ in a detail not shown here. Identical values can stand only once.

Key:
Glu864Trp channel = test: Single channel recordings, point mutant; format: cell-based, human; details: +80 mV
hTRPA1 [1] = biological target: T1, hTRPA1 (Homo sapiens, UniProt O75762); test: Whole-cell voltage-clamp recordings of TRPA1-expressing HEK293-F cells; format: cell-based; details: for current of second application compared to the first: whole-cell, n = 3
T1 sequence (O75762 whole entry): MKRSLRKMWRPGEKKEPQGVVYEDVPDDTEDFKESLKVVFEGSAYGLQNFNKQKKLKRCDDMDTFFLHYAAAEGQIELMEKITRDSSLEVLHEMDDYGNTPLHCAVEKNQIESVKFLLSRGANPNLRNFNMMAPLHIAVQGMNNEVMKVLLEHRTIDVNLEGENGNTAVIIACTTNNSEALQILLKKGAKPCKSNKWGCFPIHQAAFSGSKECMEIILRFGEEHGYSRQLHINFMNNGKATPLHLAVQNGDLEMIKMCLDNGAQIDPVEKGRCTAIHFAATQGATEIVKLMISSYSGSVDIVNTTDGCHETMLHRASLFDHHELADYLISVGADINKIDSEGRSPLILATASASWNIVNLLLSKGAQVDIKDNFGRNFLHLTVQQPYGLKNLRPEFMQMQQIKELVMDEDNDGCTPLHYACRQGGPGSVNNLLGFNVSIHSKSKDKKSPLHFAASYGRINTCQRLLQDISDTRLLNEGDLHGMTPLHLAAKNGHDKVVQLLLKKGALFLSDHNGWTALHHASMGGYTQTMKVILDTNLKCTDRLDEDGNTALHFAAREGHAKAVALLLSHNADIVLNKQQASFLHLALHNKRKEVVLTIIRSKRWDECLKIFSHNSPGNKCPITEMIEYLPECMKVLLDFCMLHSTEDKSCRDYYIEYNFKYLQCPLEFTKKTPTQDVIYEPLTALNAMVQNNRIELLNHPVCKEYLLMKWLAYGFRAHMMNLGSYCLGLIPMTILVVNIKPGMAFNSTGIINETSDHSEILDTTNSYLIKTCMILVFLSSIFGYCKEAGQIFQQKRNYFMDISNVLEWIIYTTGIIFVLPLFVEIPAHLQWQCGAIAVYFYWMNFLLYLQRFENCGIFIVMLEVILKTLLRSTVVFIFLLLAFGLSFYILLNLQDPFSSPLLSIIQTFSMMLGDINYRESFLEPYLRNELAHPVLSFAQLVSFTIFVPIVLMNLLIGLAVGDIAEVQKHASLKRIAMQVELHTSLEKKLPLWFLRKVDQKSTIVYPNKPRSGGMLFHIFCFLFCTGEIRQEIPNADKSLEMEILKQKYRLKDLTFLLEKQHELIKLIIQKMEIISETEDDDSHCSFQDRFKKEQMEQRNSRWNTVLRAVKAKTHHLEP

TRPA1 channel = test: Inside-out single channel / macropatch recordings; format: cell-based, human; details: for y (single channel conductance) / Px/PNa (ion selectivity against Na+): 1 μM GNE551, 10 μM AITC; for Erev (reversal potential) / opening frequency / single channel open probability (Po): 1 μM GNE551 (n = 5); for Erev (reversal potential): 10 μM AITC (n = 4); for channel desensitization: nominally Ca2+-free solutions, AITC 10 μM, GNE551 1 μM; for opening frequency / single channel open probability (Po) / open state dwell time: inside-out; for opening frequency / single channel open probability (Po): +80 mV, 100 nM WaTx (n = 8); for open state dwell time: agonist-activated channels
[2] = Glutathione reactivity assay; format: physicochemical; details: 10 μM compound, 1 mM glutathione, pH7.4, 37°C, 30 minutes
Method in brief: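 The test compound (10 μM) is incubated with or without 1 mM glutathione in 50 mM potassium phosphate, pH7.4, at 37°C for 30 minutes, and the reaction is stopped on ice. Samples run by UHPLC-MS on a C18 column at 40 °C and 0.4 mL/min, with a 0.1% formic acid water/acetonitrile gradient of 5–50% B over 15 minutes, then a 95% B wash.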

Gln940Val TRPA1 = test: Whole-cell patch clamp, point mutant; format: cell-based, human; details: GNE551 1.5 μM, AITC positive control, n = 4
Method in brief: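 HEK293-F cells are recorded whole-cell one day after transient transfection. From a 0 mV holding potential, the protocol is 10 msec at −80 mV, a 200 msec ramp to +80 mV, then 10 msec at +80 mV, applied once per second. Nominally Ca2+-free solutions are used: bath NaCl/HEPES with 0.1 mM EGTA, pH 7.4; pipette CsF with 10 mM EGTA, pH 7.2. Compounds are delivered by fast solution exchange.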

TRPA1 Glu864Trp mutant = test: Ca2+ assay, point mutant; format: cell-based, human; details: high background Ca2+ signals
Method in brief: (§1)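 HEK293-F cells are transiently transfected with the TRPA1 construct one day before imaging. Cells are loaded with a calcium-sensitive dye for 1 h at 37 °C. Compound is added and fluorescence (Ca2+ RFU) is recorded on a kinetic fluorescence imager. EC50 comes from nonlinear regression constrained to EC50 > 0, Bottom = 0 and Hill slope between 1 and 3.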

[3] = test system: rat hind paw nocifensive behavior; test: Nocifensive behavior after intraplantar agonist injection; format: in vivo; details: for cumulative nocifensive time: n = 7
Method in brief: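 Male Sprague-Dawley rats aged 8 weeks or older are used; KO versus WT littermates from heterozygote crosses include both sexes. Under light restraint, a unilateral intraplantar injection of 25 μL is given with a 30-gauge needle: reference electrophile 0.1% or test agonist 10 mM. Rats are video-recorded 15 min (reference) or 30 min (test agonist) during the light phase. Licking, flicking and guarding time is scored blind offline, and groups are compared by two-tailed t-test.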

[4] = test system: AITC-evoked nocifensive behavior; test: Inhibition of AITC-evoked nocifensive behavior, PK/PD; format: in vivo, rat; details: 30 mg/kg dosing
[5] = test system: GNE551-evoked nocifensive behavior; test: Inhibition of GNE551-evoked nocifensive behavior, PK/PD; format: in vivo, rat
[6] = Rat pharmacokinetics after oral gavage; format: in vivo
hTRPA1 [7] = biological target: T1, hTRPA1; test: Ca2+ influx assay, HEK293-F cells expressing human TRPA1; format: cell-based
human TRPV1 = test: Ion channel selectivity test; format: cell-based; details: 20 μM
human TRPM8 = test: Ion channel selectivity test; format: cell-based; details: 20 μM
human TRPC6 = test: Ion channel selectivity test; format: cell-based; details: 20 μM
[8] = test system: human potassium channel hERG1; test: Ion channel selectivity test; format: cell-based; details: 10 μM
[9] = test system: Cav1.2 (L-dihydropyridine site); test: CEREP panel binding inhibition
NK1 receptor [10] = test: CEREP panel binding inhibition; details: 10 μM
NK1 receptor [11] = test: NK1 receptor agonist / antagonist assay; format: cell-based; details: up to 30 μM
Cav1.2 = Cav1.2 assay; format: cell-based; details: up to 30 μM
TRPA1 from rhesus monkey = test: Ca2+ assay, species TRPA1; format: cell-based
Method in brief: as §1

TRPA1 from dog = test: Ca2+ assay, species TRPA1; format: cell-based
Method in brief: as §1

TRPA1 from guinea pig = test: Ca2+ assay, species TRPA1; format: cell-based
Method in brief: as §1

TRPA1 from rat = test: Ca2+ assay, species TRPA1; format: cell-based
Method in brief: as §1

chicken TRPA1 = test: Ca2+ assay, species TRPA1; format: cell-based; details: concentration as high as 50 μM
Method in brief: as §1

[12] = test system: chimera containing S1-S6 domains of chicken TRPA1; test: Ca2+ assay, human-chicken chimera; format: cell-based
Method in brief: as §1

[13] = test system: Gln940Val mutant human channel; test: Ca2+ assay, point mutant; format: cell-based
Method in brief: as §1

[14] = test system: TRPA1 Ser873Val/Thr874Leu; test: Ca2+ assay, point mutant; format: cell-based, human
Method in brief: as §1

TRPA1 Phe909Ala = test: Ca2+ assay, point mutant; format: cell-based, human
Method in brief: as §1

TRPA1 Tyr840 to Phe = test: Ca2+ assay, point mutant; format: cell-based, human; details: versus wild type
Method in brief: as §1

[15] = test system: TRPA1 Tyr840 to Trp, His, Leu, or Ala; test: Ca2+ assay, point mutants; format: cell-based, human
Method in brief: as §1

[16] = test system: TRPA1 Gln940 to Asn, Val or Ala; test: Ca2+ assay, point mutants; format: cell-based, human
Method in brief: as §1

[17] = test system: TRPA1 Ser887 to Trp or Met; test: Ca2+ assay, point mutants; format: cell-based, human
Method in brief: as §1

[18] = test system: rat dorsal root ganglion neurons; test: Ca2+ influx in dorsal root ganglion neurons; format: cell-based; details: WT versus TRPA1 KO rats
hTRPA1 [19] = biological target: T1, hTRPA1
cryo-EM structure = biological target: the molecule itself; test: cryo-EM structure

## CCC(=N\O)/C(C)=C/c1ccc(F)cc1 [A-967079, reference compound]
Glu864Trp channel; A-967079 1 μM
  block of high basal activity: blocked

## C=CCN=C=S [AITC, allyl isothiocyanate, reference compound]
hTRPA1 [1]; −80 mV
  current of second application compared to the first: 19.4 ± 4.3%
TRPA1 channel; cation Ca2+
  y (single channel conductance): 30.9 ± 6.2 pS
TRPA1 channel; cation Mg2+
  Erev (reversal potential): −19.1 ± 1.5 mV
  y (single channel conductance): 30.1 ± 6.8 pS
TRPA1 channel; cation Na+
  y (single channel conductance): 134.9 ± 11.6 pS
TRPA1 channel
  channel desensitization: desensitized within seconds
[2]
  glutathione adduct formation: formed a glutathione adduct
Gln940Val TRPA1
  activation of mutant channel: robust response
TRPA1 Glu864Trp mutant
  response of mutant to agonist stimulation: almost lost responses
[3]; after 10 min, AITC 0.1%, 25 μl
  nocifensive response: completely disappeared
[3]; first 5 min period, AITC 0.1%, 25 μl, WT rats
  cumulative nocifensive time: 102 ± 19 s
[3]; intraplantar AITC 0.1%, 25 μl, WT and TRPA1 KO rats
  nocifensive behavior: elicited nocifensive behavior in wild type (WT) but not in knock out (KO) rats
[3]; second 5 min period, AITC 0.1%, 25 μl, WT rats
  cumulative nocifensive time: 57.7 ± 11.1 s

## Cn1cnc2ncn(Cc3nc(CCc4ccc(Cl)cc4)no3)c(=O)c21 [AMG0902]
[4]
  block of AITC-induced response: 86%
[5]; 30 mg/kg
  block of GNE551-induced response: 38%
[5]; increasing oral doses of antagonist
  latency to GNE551-induced nocifensive behavior: lengthened the latency
[6]
  Tmax (time point of maximal plasma concentration): 1 h

## COc1ccc(OC)c(NC(=O)c2nnn(Cc3ccc(Br)cc3F)c2N)c1 [GNE551, 5-amino-1-(4-bromo-2-fluorobenzyl)-N-(2,5-dimethoxyphenyl)-1H-1,2,3-triazole-4-carboxamide]
hTRPA1 [7]
  EC50: 254 nM
hTRPA1 [7]; Ca2+ influx, human TRPA1
  efficacy compared to AITC: equally efficacious
hTRPA1 [1]
  EC50: 141 nM
hTRPA1 [1]; +80 mV
  current of second application compared to the first: 93.5 ± 0.5%
hTRPA1 [1]; −80 mV
  current of second application compared to the first: 89.0 ± 6.3%
TRPA1 channel; cation Ca2+
  Erev (reversal potential): −25.6 ± 1.1 mV
  Px/PNa (ion selectivity against Na+): 15.7 ± 1.1
  y (single channel conductance): 21.6 ± 2.8 pS
TRPA1 channel; cation Mg2+
  Erev (reversal potential): −13.2± 2.7 mV
  Px/PNa (ion selectivity against Na+): 7.2 ± 1.3
TRPA1 channel; cation Na+
  y (single channel conductance): 101.4 ± 6.8 pS
TRPA1 channel
  opening frequency: 4.6 ± 0.6 Hz
  single channel open probability (Po): 0.41 ± 0.07 and 0.41
  open state dwell time: 20.9 milliseconds
  channel desensitization: did not result in desensitization
[2]
  glutathione adduct formation: did not form an adduct
Human TRPV1
  activation or block of channel: did not activate or block
Human TRPM8
  activation or block of channel: did not activate or block
Human TRPC6
  activation or block of channel: did not activate or block
[8]
  inhibition of channel: did not inhibit
[9]
  inhibition at 10 µM: > 75%
NK1 receptor [10]
  binding inhibition: > 75%
NK1 receptor [11]
  agonistic or antagonistic effect on NK1 receptor: did not translate to significant agonistic or antagonistic effect
Cav1.2
  inhibition of Cav1.2: did not translate to
TRPA1 from rhesus monkey
  channel activation: activated
TRPA1 from dog
  channel activation: activated
TRPA1 from guinea pig
  channel activation: activated
TRPA1 from rat
  channel activation: activated
Chicken TRPA1
  channel activation: no effect
[12]
  response of chimera: lost response
[13]
  effect of mutation on GNE551 activation: nearly abolished
Gln940Val TRPA1
  activation of mutant channel: failed to activate
[14]
  effect of mutation on GNE551 activation: not affected
TRPA1 Phe909Ala
  effect of mutation on GNE551 activation: not affected
TRPA1 Tyr840 to Phe
  reduction of potency by mutation: six-fold
[15]
  effect of mutation on sensitivity to GNE551: completely abolished
[16]
  effect of mutation on sensitivity to GNE551: completely abolished
[17]
  effect of mutation on activation: loss of activation
TRPA1 Glu864Trp mutant
  response of mutant to agonist stimulation: almost lost responses
Glu864Trp channel; GNE551 1 μM, n = 4, basal Po 0.56 ± 0.05
  open probability (Po): 0.80 ± 0.08
[18]
  specificity of activation in DRG neurons: solely activated TRPA1 channels
[3]; GNE551 10 mM, 25 μl, WT rats
  latency to nocifensive response: reduced
[3]; GNE551 10 mM, possibly vehicle effect
  residual response in TRPA1 KO rats: 13%
[3]; first 5 min after injection of GNE551
  nocifensive behaviors: virtually no paw flicking, licking, or guarding
[3]; intraplantar GNE551 1, 3, and 10 mM, 25 μl, WT rats
  nocifensive response: dose-dependent manner
[3]; intraplantar GNE551, 30-min observation
  time to plateau of nocifensive behaviors after injection: 15 to 20 min

## WaTx: cell-penetrating peptide toxin that activates TRPA1 (ASPQQAKYCYEQCNVNKVPFDQCYQMCSPLERS) [reference compound]
TRPA1 channel
  opening frequency: 1.7 ± 0.5 Hz
  single channel open probability (Po): 0.045 ± 0.012
  open state dwell time: 2.2 milliseconds

## cell-penetrating peptide toxin WaTx (from UniProt C0HLG4 36-68)
hTRPA1 [19]
  open state dwell time of WaTx-activated channels, inside-out patches: 2.2 milliseconds

B1: human TRPA1 [Ser448-Thr1078], truncated and non-functional construct for structural studies (domain or fragment)
chain: GSGGSGGSGGSGGSPLHFAASYGRINTCQRLLQDISDTRLLNEGDLHGMTPLHLAAKNGHDKVVQLLLKKGALFLSDHNGWTALHHASMGGYTQTMKVILDTNLKCTDRLDEDGNTALHFAAREGHAKAVALLLSHNADIVLNKQQASFLHLALHNKRKEVVLTIIRSKRWDECLKIFSHNSPGNKCPITEMIEYLPECMKVLLDFCMLHSTEDKSCRDYYIEYNFKYLQCPLEFTKKTPTQDVIYEPLTALNAMVQNNRIELLNHPVCKEYLLMKWLAYGFRAHMMNLGSYCLGLIPMTILVVNIKPGMAFNSTGIINETSDHSEILDTTNSYLIKTCMILVFLSSIFGYCKEAGQIFQQKRNYFMDISNVLEWIIYTTGIIFVLPLFVEIPAHLQWQCGAIAVYFYWMNFLLYLQRFENCGIFIVMLEVILKTLLRSTVVFIFLLLAFGLSFYILLNLQDPFSSPLLSIIQTFSMMLGDINYRESFLEPYLRNELAHPVLSFAQLVSFTIFVPIVLMNLLIGLAVGDIADVQKHASLKRIAMQVELHTSLEKKLPLWFLRKVDQKSTIVYPNKPRSGGMLFHIFCFLFCTGEIRQEIPNADKSLEMEILKQKYRLKDLTFLLEKQHELIKLIIQKMEIISET
cryo-EM structure
  binding result: binds
